Measured values taken from ChEMBL document CHEMBL1134325, “Diaminoindanes as microsomal triglyceride transfer protein inhibitors” (J Med Chem, 2001).
Where “and” joins values, the source holds several entries; their conditions need not be identical. Equal values may be shown once.

Columns and labels:
[1] = target: T1, Microsomal triglyceride transfer protein large subunit (Homo sapiens, UniProt P55157); experiment: In vitro inhibitory activity against MTP using MTP transfer assay
T1 sequence (P55157 whole entry): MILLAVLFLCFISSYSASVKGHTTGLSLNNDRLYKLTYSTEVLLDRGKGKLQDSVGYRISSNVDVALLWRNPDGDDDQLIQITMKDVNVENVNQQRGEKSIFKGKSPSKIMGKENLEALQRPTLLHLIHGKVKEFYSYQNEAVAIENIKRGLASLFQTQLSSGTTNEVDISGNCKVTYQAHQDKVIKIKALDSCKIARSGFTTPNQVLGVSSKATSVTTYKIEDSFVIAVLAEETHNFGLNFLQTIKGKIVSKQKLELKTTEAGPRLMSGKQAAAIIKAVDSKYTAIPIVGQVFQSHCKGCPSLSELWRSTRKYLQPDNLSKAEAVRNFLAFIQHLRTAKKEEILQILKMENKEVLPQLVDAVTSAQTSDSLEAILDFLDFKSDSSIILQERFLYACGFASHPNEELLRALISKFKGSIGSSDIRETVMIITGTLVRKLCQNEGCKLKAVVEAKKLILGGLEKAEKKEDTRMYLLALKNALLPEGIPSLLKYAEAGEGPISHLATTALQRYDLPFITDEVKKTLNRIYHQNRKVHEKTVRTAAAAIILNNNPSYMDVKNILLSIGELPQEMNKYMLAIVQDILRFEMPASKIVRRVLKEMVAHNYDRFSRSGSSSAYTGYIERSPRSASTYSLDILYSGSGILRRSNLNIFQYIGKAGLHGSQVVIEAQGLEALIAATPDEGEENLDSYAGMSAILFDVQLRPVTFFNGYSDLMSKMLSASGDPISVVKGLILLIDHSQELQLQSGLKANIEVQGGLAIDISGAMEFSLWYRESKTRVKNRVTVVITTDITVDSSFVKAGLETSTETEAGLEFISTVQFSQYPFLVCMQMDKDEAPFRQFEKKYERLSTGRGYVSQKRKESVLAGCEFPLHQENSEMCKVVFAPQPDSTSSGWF

Canis familiaris [2] = experiment: Inhibition of plasma total cholesterol in the normolipidemic dogs after day 0 of oral administration of 1 mg/kg/day.; format: functional, Canis lupus familiaris
Method in brief: (§1)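 Normolipidemic dogs dosed once daily for 4 days by oral gavage, compound suspended in cornstarch vehicle. Plasma sampled 24 h after dosing on days 0, 2, 3 and 4, assayed for triglycerides and total cholesterol (mg/dL). Mean percent inhibition versus day-0 level is given for treated dogs; n = 6 per group; significance by one-way ANOVA, p < 0.05.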

Canis familiaris [3] = experiment: Inhibition of plasma total triglycerides in the normolipidemic dogs after day 3 of oral administration of 5 mg/kg/day.; format: functional, Canis lupus familiaris
Canis familiaris [4] = experiment: Inhibition of plasma total triglycerides in the normolipidemic dogs after day 4 of oral administration of 1 mg/kg/day.; format: functional, Canis lupus familiaris
Canis familiaris [5] = experiment: Inhibition of plasma total triglycerides in the normolipidemic dogs after day 4 of oral administration of 2.5 mg/kg/day; format: functional, Canis lupus familiaris
Canis familiaris [6] = experiment: Inhibition of plasma total triglycerides in the normolipidemic dogs after day 4 of oral administration of 5 mg/kg/day; format: functional, Canis lupus familiaris
Canis familiaris [7] = experiment: Inhibition of plasma total cholesterol in the normolipidemic dogs after day 0 of oral administration of 2.5 mg/kg/day.; format: functional, Canis lupus familiaris; method in brief: as §1
Canis familiaris [8] = experiment: Inhibition of plasma total cholesterol in the normolipidemic dogs after day 0 of oral administration of 5 mg/kg/day.; format: functional, Canis lupus familiaris; method in brief: as §1
Canis familiaris [9] = experiment: Inhibition of plasma total cholesterol in the normolipidemic dogs after day 2 of oral administration of 1 mg/kg/day.; format: functional, Canis lupus familiaris; method in brief: as §1
Canis familiaris [10] = experiment: Inhibition of plasma total cholesterol in the normolipidemic dogs after day 2 of oral administration of 2.5 mg/kg/day.; format: functional, Canis lupus familiaris; method in brief: as §1
Canis familiaris [11] = experiment: Inhibition of plasma total triglycerides in the normolipidemic dogs after day 3 of oral administration of 1 mg/kg/day.; format: functional, Canis lupus familiaris
Canis familiaris [12] = experiment: Inhibition of plasma total cholesterol in the normolipidemic dogs after day 2 of oral administration of 5 mg/kg/day.; format: functional, Canis lupus familiaris; method in brief: as §1
Canis familiaris [13] = experiment: Inhibition of plasma total cholesterol in the normolipidemic dogs after day 3 of oral administration of 1 mg/kg/day.; format: functional, Canis lupus familiaris; method in brief: as §1
Canis familiaris [14] = experiment: Inhibition of plasma total cholesterol in the normolipidemic dogs after day 3 of oral administration of 2.5 mg/kg/day.; format: functional, Canis lupus familiaris; method in brief: as §1
Canis familiaris [15] = experiment: Inhibition of plasma total cholesterol in the normolipidemic dogs after day 3 of oral administration of 5 mg/kg/day.; format: functional, Canis lupus familiaris; method in brief: as §1
Canis familiaris [16] = experiment: Inhibition of plasma total cholesterol in the normolipidemic dogs after day 4 of oral administration of 1 mg/kg/day; format: functional, Canis lupus familiaris; method in brief: as §1
Canis familiaris [17] = experiment: Inhibition of plasma total cholesterol in the normolipidemic dogs after day 4 of oral administration of 2.5 mg/kg/day; format: functional, Canis lupus familiaris; method in brief: as §1
Canis familiaris [18] = experiment: Inhibition of plasma total cholesterol in the normolipidemic dogs after day 4 of oral administration of 5 mg/kg/day; format: functional, Canis lupus familiaris; method in brief: as §1
Canis familiaris [19] = experiment: Inhibition of plasma total triglycerides in the normolipidemic dogs after day 0 of oral administration of 1 mg/kg/day.; format: functional, Canis lupus familiaris; method in brief: as §1
Canis familiaris [20] = experiment: Inhibition of plasma total triglycerides in the normolipidemic dogs after day 0 of oral administration of 2.5 mg/kg/day.; format: functional, Canis lupus familiaris; method in brief: as §1
Canis familiaris [21] = experiment: Inhibition of plasma total triglycerides in the normolipidemic dogs after day 0 of oral administration of 5 mg/kg/day.; format: functional, Canis lupus familiaris; method in brief: as §1
Canis familiaris [22] = experiment: Inhibition of plasma total triglycerides in the normolipidemic dogs after day 2 of oral administration of 1 mg/kg/day.; format: functional, Canis lupus familiaris; method in brief: as §1
Canis familiaris [23] = experiment: Inhibition of plasma total triglycerides in the normolipidemic dogs after day 2 of oral administration of 2.5 mg/kg/day.; format: functional, Canis lupus familiaris; method in brief: as §1
Rattus norvegicus [24] = experiment: Inhibition of plasma triglycerides in normolipidemic rats after 2 hr of 10 mg/kg oral dosing; format: functional
Method in brief: (§2)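 Overnight-fasted normolipidemic rats received a single oral dose in cornstarch vehicle. Blood was drawn at 2, 6 and 24 h post-dose and assayed for triglycerides and total cholesterol, with free access to food after the 6 h sample. Value is mean percent inhibition versus a separate vehicle-treated group, unpaired t test p < 0.05, NS = no significant change, N = 6.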

Rattus norvegicus [25] = experiment: Inhibition of plasma triglycerides in normolipidemic rats after 2 hr of 5 mg/kg oral dosing; format: functional; method in brief: as §2
Rattus norvegicus [26] = experiment: Inhibition of plasma triglycerides in normolipidemic rats after 2 hr of 50 mg/kg oral dosing; format: functional; method in brief: as §2
Rattus norvegicus [27] = experiment: Inhibition of plasma triglycerides in normolipidemic rats after 24 hr of 50 mg/kg oral dosing; format: functional; method in brief: as §2
Rattus norvegicus [28] = experiment: Inhibition of plasma triglycerides in normolipidemic rats after 6 hr of 10 mg/kg oral dosing; format: functional; method in brief: as §2
Rattus norvegicus [29] = experiment: Inhibition of plasma triglycerides in normolipidemic rats after 6 h of 5 mg/kg oral dosing; format: functional; method in brief: as §2
Rattus norvegicus [30] = experiment: Inhibition of plasma triglycerides in normolipidemic rats after 6 hr of 50 mg/kg oral dosing; format: functional; method in brief: as §2
Rattus norvegicus [31] = experiment: Inhibition of total cholesterol in normolipidemic rats after 2 hr of 50 mg/kg oral dosing; format: functional; conditions: 50 mg/kg; method in brief: as §2
Rattus norvegicus [32] = experiment: Inhibition of total cholesterol in normolipidemic rats after 6 hr of 50 mg/kg oral dosing; format: functional; conditions: 50 mg/kg; method in brief: as §2
Rattus norvegicus [33] = species on record: Rattus norvegicus; experiment: Hepatic cholesterol content in Normolipidemic rat liver after treatment.; format: functional
Method in brief: (§3)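 Normolipidemic rats dosed orally, with vehicle controls. Liver cholesterol and triglyceride are reported as mg/g of liver, and liver weight in g. For the reversibility set, dosing was 5 mg/kg for 5 days, with livers analysed after treatment and again 6 days after treatment withdrawal.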

Rattus norvegicus [34] = species on record: Rattus norvegicus; experiment: Hepatic cholesterol content in Normolipidemic rat liver after washout.; format: functional; method in brief: as §3
Rattus norvegicus [35] = experiment: Hepatic cholesterol content in Normolipidemic rat liver for 1 mg/kg of dose of the compound; format: functional; method in brief: as §3
Rattus norvegicus [36] = experiment: Hepatic cholesterol content in Normolipidemic rat liver for 5 mg/kg of dose of the compound; format: functional; method in brief: as §3
Rattus norvegicus [37] = species on record: Rattus norvegicus; experiment: Hepatic triglyceride content in Normolipidemic rat liver after treatment.; format: functional; method in brief: as §3
Rattus norvegicus [38] = species on record: Rattus norvegicus; experiment: Hepatic triglyceride content in Normolipidemic rat liver after washout.; format: functional; method in brief: as §3
Rattus norvegicus [39] = experiment: Hepatic triglyceride content in Normolipidemic rat liver for 0.5 mg/kg of dose of the compound; format: functional; method in brief: as §3
Rattus norvegicus [40] = experiment: Hepatic triglyceride content in Normolipidemic rat liver for 1 mg/kg of dose of the compound; format: functional; method in brief: as §3
Rattus norvegicus [41] = experiment: Hepatic triglyceride content in Normolipidemic rat liver for 5 mg/kg of dose of the compound; format: functional; method in brief: as §3
Rattus norvegicus [42] = experiment: Total liver weight in Normolipidemic rat liver for 0.5 mg/kg of dose of the compound; format: functional; method in brief: as §3
Rattus norvegicus [43] = experiment: Total liver weight in Normolipidemic rat liver for 1 mg/kg of dose of the compound; format: functional; method in brief: as §3
Rattus norvegicus [44] = experiment: Total liver weight in Normolipidemic rat liver for 5 mg/kg of dose of the compound; format: functional; method in brief: as §3
Rattus norvegicus [45] = experiment: Inhibition of plasma triglycerides in normolipidemic rats after 24 hr of 10 mg/kg oral dosing; no significant change; format: functional, organism-based; parameters: dose 10 mg/kg; method in brief: as §2
Canis familiaris [46] = experiment: Inhibition of plasma total triglycerides in the normolipidemic dogs after day 2 of oral administration of 5 mg/kg/day.; format: functional, Canis lupus familiaris; method in brief: as §1
Canis familiaris [47] = experiment: Inhibition of plasma total triglycerides in the normolipidemic dogs after day 3 of oral administration of 2.5 mg/kg/day.; format: functional, Canis lupus familiaris
Rattus norvegicus [48] = experiment: Hepatic cholesterol content in Normolipidemic rat liver for 0.5 mg/kg of dose of the compound; format: functional; method in brief: as §3

Work on `COC(=O)N[C@H]1Cc2ccc(NC(=O)c3cccc(C)c3-c3ccc(C(F)(F)F)cc3)cc2C1` yielded an IC50 [1] of 70 nM, a Lipid level (Canis familiaris [2]) of 110 mg/dL and a Lipid level (Canis familiaris [3]) of under 16 mg/dL. It also gave a Lipid level (Canis familiaris [4]) of 45 mg/dL, a Lipid level (Canis familiaris [5]) of under 23 mg/dL and a Lipid level (Canis familiaris [6]) of under 12 mg/dL. For the same compound, the Lipid level (Canis familiaris [7]) was 113 mg/dL, the Lipid level (Canis familiaris [8]) was 124 mg/dL and the Lipid level (Canis familiaris [9]) was 103 mg/dL. For the same compound, the Lipid level (Canis familiaris [10]) was under 90 mg/dL, the Lipid level (Canis familiaris [11]) was 48 mg/dL and the Lipid level (Canis familiaris [12]) was under 87 mg/dL. The Lipid level (Canis familiaris [13]) was 101 mg/dL, the Lipid level (Canis familiaris [14]) was under 76 mg/dL and the Lipid level (Canis familiaris [15]) was under 68 mg/dL. For the same compound, the Lipid level (Canis familiaris [16]) was under 89 mg/dL, the Lipid level (Canis familiaris [17]) was under 57 mg/dL and the Lipid level (Canis familiaris [18]) was under 54 mg/dL. The Lipid level (Canis familiaris [19]) was 46 mg/dL, the Lipid level (Canis familiaris [20]) was 59 mg/dL and the Lipid level (Canis familiaris [21]) was 48 mg/dL. It also gave a Lipid level (Canis familiaris [22]) of 42 mg/dL, a Lipid level (Canis familiaris [23]) of under 32 mg/dL and a Reduction (Rattus norvegicus [24]) of 84%. For the same compound, the Reduction (Rattus norvegicus [25]) was 78%, the Reduction (Rattus norvegicus [26]) was 81% and the Reduction (Rattus norvegicus [27]) was 63%. For the same compound, the Reduction (Rattus norvegicus [28]) was 68%, the Reduction (Rattus norvegicus [29]) was 59% and the Reduction (Rattus norvegicus [30]) was 71%. The Reduction (Rattus norvegicus [31]) was 33% and 41% and 30%, the Reduction (Rattus norvegicus [32]) was 52% and 58% and 47% and the Hepatic cholesterol (Rattus norvegicus [33]) was under 2.76 mg/g. The Hepatic cholesterol (Rattus norvegicus [34]) was 1.12 mg/g, the Hepatic cholesterol (Rattus norvegicus [35]) was 2.01 mg/g and the Hepatic cholesterol (Rattus norvegicus [36]) was 3.09 mg/g. For the same compound, the Hepatic triglyceride (Rattus norvegicus [37]) was under 13.6 mg/g, the Hepatic triglyceride (Rattus norvegicus [38]) was 2.38 mg/g and the Hepatic triglyceride (Rattus norvegicus [39]) was 4.61 mg/g. It also gave a Hepatic triglyceride (Rattus norvegicus [40]) of 8.16 mg/g, a Hepatic triglyceride (Rattus norvegicus [41]) of 17.7 mg/g and a Total liver weight (Rattus norvegicus [42]) of 9.13 g. The Total liver weight (Rattus norvegicus [43]) was 9.6 g, the Total liver weight (Rattus norvegicus [44]) was 9.79 g and the NS (Rattus norvegicus [45]) was “no significant change”. The Lipid level (Canis familiaris [46]) was under 22 mg/dL, the Lipid level (Canis familiaris [47]) was under 25 mg/dL and the Hepatic cholesterol (Rattus norvegicus [48]) was 1.4 mg/g.
